NPY-Y2 PAM-ag: potentiates or activates human NPY-Y2 receptor; cells expressing NPY-Y2, potentiator/agonist read-out; P49146; 0.45% of 220,000 active; AID 1359; activation, % at 3.6 µM; in the data active = activation above about 27%;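 note: cells stimulated with NPY near EC25 plus isoproterenol at EC100; 0% = vehicle plus submaximal agonist and 100% = vehicle plus saturating agonist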
S1P4 antagonist: blocks the human S1P4 receptor; AID 1510; inhibition, % at 4.98 µM; O95977; S1P4-expressing cells, antagonist mode, reporter read-out; 0.26% of 220,000 active; in the data active = inhibition above about 29%;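 note: 0% = wells stimulated with agonist and 100% = vehicle wells without agonist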
Target sequence (O95977 whole entry, looked up): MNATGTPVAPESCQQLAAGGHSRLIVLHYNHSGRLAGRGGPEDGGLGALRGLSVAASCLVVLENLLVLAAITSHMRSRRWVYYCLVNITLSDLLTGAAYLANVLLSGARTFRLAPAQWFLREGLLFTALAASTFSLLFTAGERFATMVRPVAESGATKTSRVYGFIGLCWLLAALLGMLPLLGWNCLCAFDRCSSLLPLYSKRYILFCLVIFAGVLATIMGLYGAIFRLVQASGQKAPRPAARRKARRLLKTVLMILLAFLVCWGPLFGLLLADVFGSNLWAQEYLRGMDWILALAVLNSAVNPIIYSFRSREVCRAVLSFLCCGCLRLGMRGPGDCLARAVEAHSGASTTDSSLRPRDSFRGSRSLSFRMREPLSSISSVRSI
NPY-Y2 antag: blocks the human neuropeptide Y Y2 receptor; AID 793; P49146; NPY-Y2 expressing cells, antagonist mode; 0.99% of 140,000 active; inhibition, % at 2.7 µM; in the data active = inhibition above about 17%;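 note: 0% = vehicle with agonist challenge and 100% = reference antagonist with challenge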
NPY Y1 blocker: blocks the human neuropeptide Y Y1 receptor; AID 1040; 1% of 200,000 active; P25929; inhibition, % at 3.6 µM; HEK293-CNG Y1 cells, membrane potential fluorescence; NPY at EC95, then isoproterenol;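 active = inhibition above the campaign mean inhibition of all tested compounds plus 3 SD, cut at about 20% in these data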;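 note: 0% = DMSO wells given NPY plus isoproterenol and 100% = isoproterenol alone without NPY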
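Assay system: HEK293 cells with Y1 receptor plus CNG channel | Probe or stimulus: NPY (25 nM), isoproterenol (1 µM), Ro 20-1724 (25 µM) | Timing: Compound incubation 1 h at room temperature, readout 45 min post-stimulation | Measured by: Membrane-potential fluorescent dye readout | Benchmarks: High control isoproterenol alone, low control NPY with isoproterenol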
S1P4 agonist: activates the human S1P4 receptor | activation, % at 4.98 µM | AID 1509 | 0.35% of 220,000 active | S1P4-expressing cell line, agonist reporter assay; in the data active = activation above about 11%;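 note: 0% = DMSO vehicle and 100% = reference agonist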
NPY-Y1 PAM-ag: potentiates or activates human NPY-Y1 receptor | activation, % at 3.6 µM | NPY-Y1 expressing cells, potentiator/agonist activation | 0.37% of 220,000 active | AID 1304; in the data active = activation above about 33%, passing the limit was not always enough;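 note: cells stimulated with NPY at EC10 then isoproterenol at EC100; 0% = low agonist plus stimulus and 100% = saturating agonist plus stimulus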
The depositor's hits bear a star; x = no result given. In the library only some 2.4% were active in any assay of this set; here they are far more common.

SMILES | NPY-Y2 PAM-ag | S1P4 antagonist | NPY-Y2 antag | NPY Y1 blocker | S1P4 agonist | NPY-Y1 PAM-ag
CCOC(=O)c1cnc(-n2nc(C)cc2C)nc1NC1CCCCC1 | 1 | 3 | 20* | 31* | 1 | -146
O=C1C2C3C=CC(CO)(O3)C2C(=O)N1c1ccccc1-c1ccccc1 (configuration not stated) | 1 | 31* | 0 | 4 | -2 | -3
COc1cccc2c1C(=O)C=C(C)C2=O | 34* | -15 | 0 | 5 | 2 | 51*
CN(C)CCNS(=O)(=O)c1ccc(N2CCN(c3ccc(F)cc3)CC2)c([N+](=O)[O-])c1 | 24 | -7 | -1 | -3 | -1 | -1
COc1ccc(CNCCC(c2ccccc2)c2ccc3c(c2)OCO3)cc1 (configuration not stated) | -3 | -4 | 17* | 34* | 0 | 6
Cc1cc(C)cc(Nc2c(F)c(F)c(F)c(F)c2C(=O)O)c1 | -1 | -13 | x | 7 | 0 | 4
COCCCn1c(SCc2nnc(-c3ccc(OC)c(OC)c3)o2)nc2ccccc2c1=O | -6 | 2 | 16 | 14 | -1 | -24
O=C1C=CC(=O)N1CCCCCCN1C(=O)C=CC1=O | 5 | 79* | 6 | 0 | 0 | -27
COc1ccc(CNc2nc(SCC(=O)NCc3ccco3)nc3ccccc23)cc1 | -30 | -6 | 50* | 30* | 0 | -72
C/C(=N\Nc1nc2ccccc2s1)c1ccc2c(c1)OCO2 | -9 | -3 | 31* | 35* | 1 | -13
CCC(COC)NC(=O)CCc1nnc(Cc2cccc(C(F)(F)F)c2)o1 (configuration not stated) | -5 | -10 | x | 0 | 2 | 12
Cc1ccccc1/C=N/Nc1nc2ccccc2[nH]1 | -23 | 15 | x | 12 | 0 | -34
Cc1ccc(/C=C/C(=O)NCCCc2ccccc2)cc1 | -34 | 2 | 34* | 37* | -2 | -51
CCC(C)(C)NC(=O)C(c1ccncc1)N(Cc1cccs1)C(=O)Cn1nnc2ccccc21 (configuration not stated) | 2 | -23 | 10 | 14 | 0 | 12
O=C(OCC(=O)N1CCCC1)c1c2c(nc3ccccc13)CCCCC2 | -6 | -10 | x | 0 | 0 | 3
OCCNCc1cc(Br)ccc1OCc1ccc(Cl)cc1Cl | -47 | -13 | 28* | 43* | 0 | -94
COc1ccc(Cn2c(SCc3ccc(C)cc3)nc3cc(OC)c(OC)cc3c2=N)cc1Cl | -3 | 2 | 25* | 34* | 0 | -16
CC(C)(C)c1ccccc1OCCCCN1CCCC1 | 1 | -10 | 6 | 12 | 2 | -12
Cc1ccc(C(=O)O)cc1NC(=O)CCc1ccccc1 | 2 | 0 | x | 0 | 1 | -19
COC(=O)COc1nsnc1N1CCOCC1 | -9 | -3 | 1 | -2 | 0 | 1
Cc1nn(-c2cc(N3CCCCCC3)ccc2[N+](=O)[O-])c(=O)c2ccccc12 | 41* | -7 | 1 | -13 | 0 | 85*
CCCCOc1ccc(Br)cc1/C(C)=N/NC1=NCCN1 | -15 | -10 | 50* | 50* | 2 | -60
O=C(NC1CCCC1)C(c1ccccc1)N(Cc1ccco1)C(=O)Cc1cccs1 (configuration not stated) | -23 | 1 | 39* | 77* | 2 | -32
O=C(OCc1nnc(-c2ccccc2)o1)c1ccc2c(c1)OCCO2 | -40 | -20 | 20* | 11 | 3 | -28
CC(C)(C)NC(=O)c1nn(Cc2ccccc2)c(=O)c2ccccc12 | -10 | 6 | x | 7 | 0 | -13
SMILES | NPY-Y2 PAM-ag | S1P4 antagonist | NPY-Y2 antag | NPY Y1 blocker | S1P4 agonist | NPY-Y1 PAM-ag
CN(C)C(=O)C1C2NC(=S)N(c3cccc(Cl)c3)C1(C)Oc1ccc(Cl)cc12 (configuration not stated) | 29* | -7 | x | -9 | -2 | 51*
Cc1cc(C)n(-c2nnc(C)n2/N=C/c2cc(Br)ccc2OCc2ccccc2)n1 | -15 | -4 | 32* | 7 | 2 | 3
CS(=O)(=O)N(CCc1ccccc1)CC(=O)N1CCN(Cc2ccc3c(c2)OCO3)CC1 | 10 | -12 | 2 | -3 | -3 | -14
CCCCc1c(O)nc(SCC(=O)c2ccccc2)n(-c2ccccc2OC)c1=O | 13 | -11 | x | x | 1 | 8
O=c1cc(NCCCO)c2ccccc2o1 | 72* | 11 | 1 | 10 | 2 | 110*
Cc1cc(NC(=O)CSCC(=O)N(c2cccc(Cl)c2)C(C(=O)NC2CCCCC2)c2ccc(O)c(O)c2)no1 (configuration not stated) | 11 | -11 | -2 | -6 | -1 | -14
C=CCn1c(SCc2c(C)noc2C)nc2sc(C)c(C)c2c1=O | -27 | 12 | 17* | 21* | -2 | -15
O=C(c1ccc(-c2ccc(Cl)cc2Cl)o1)N1CCOCC1 | -2 | -3 | x | 2 | -1 | -1
CCOc1ccc(-n2c(SCc3ccc([N+](=O)[O-])cc3)nnc2-c2ccccc2)cc1 | -15 | 1 | 149* | 66* | 0 | -79
COc1ccc(OCC(O)Cn2c(N)nc3c2c(=O)[nH]c(=O)n3C)cc1 (configuration not stated) | -6 | 3 | x | x | -1 | 16
COc1cccc(CN2CCN(CCc3ccccc3)C(CCO)C2)c1OC (configuration not stated) | 1 | -3 | x | 2 | 0 | -7
COc1ccc(-c2nc(C#N)c(NCc3ccc(F)cc3)o2)cc1OC | -20 | -8 | 24* | 24* | -1 | -10
Cc1ccccc1-n1ccnc1SCC(=O)NCc1ccco1 | 0 | 4 | x | 7 | 0 | 8
CC(C)OC(=O)/C(=C\c1ccc2c(c1)c1ccccc1n2C)NC(=O)c1ccccc1 | -30 | -18 | 6 | 23* | -1 | -47
CC(C)CC(c1nnnn1C1CCCCC1)N1CCN(c2ncccn2)CC1 (configuration not stated) | 5 | 0 | 2 | 5 | 0 | -16
Nc1nc(Nc2ccccc2)nc2ccccc12 | 68* | 5 | 5 | -9 | 0 | 73*
O=C(CCC1CCCN(C(=O)c2ccc3cc[nH]c3c2)C1)NCc1ccc(F)c(F)c1 (configuration not stated) | 3 | 8 | x | -8 | 0 | 33
COc1ccc(OCC(O)CN2CCN(c3ccccc3)CC2)cc1 (configuration not stated) | -10 | 10 | x | 8 | 0 | -7

Screens: PubChem, The Scripps Research Institute Molecular Screening Center
